According to PMC8926318 (Iranian Journal of Biotechnology, 2021):

How the values were obtained:
[1] = tested on: LNCaP (human prostatic carcinoma cell line); assay: MTT cell viability assay, LNCaP; format: cell-based; conditions: LNCaP cells, 48 h, 1000 µM, p<0.01
Method in brief: (§1)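 Cells kept in RPMI1640 with 10% FBS, penicillin and streptomycin (100 µg.mL-1 each) at 37 °C, 5% CO2. Plated at 10⁴ cells/well for 24 h, then given test compound at 10, 100 or 1000 µM for 48 h. MTT (5 mg.mL-1 in PBS) added for 4 h at 37 °C. Formazan dissolved in DMSO for 20 min, read at 570 nm. At least triplicate; one-way ANOVA with Tukey post hoc.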

[2] = tested on: HepG2 (human liver cancer cell line); assay: MTT cell viability assay, HepG2; format: cell-based; conditions: HepG2 cells, 48 h, only at the highest concentration (1000 µM); for viability inhibition compared with the triazole compound (in words): Fig. 5; for inhibitory activity compared with ciprofloxacin (in words): Fig. 3
Method in brief: as §1

human colorectal cells = conditions: cited from earlier work
human fibrosarcoma cells = conditions: by inducing apoptosis; cited from earlier work

triazole-YIGSR [triazole-C2]
toxicity compared with unconjugated congener (in words) [1]: more significant
viability inhibition compared with the triazole compound (in words) [2]: noticeable viable inhibition

ciprofloxacin-LSGNK [Cipro-C1]
inhibitory activity compared with ciprofloxacin (in words) [2]: more inhibitory activity

LSGNK [C1]
anti-proliferative activity (in words) (human colorectal cells): anti-proliferative agent

triazole-LSGNK [triazole-C1]
viability inhibition compared with the triazole compound (in words) [2]: noticeable viable inhibition

ciprofloxacin-YIGSR [Cipro-C2]
inhibitory activity compared with ciprofloxacin (in words) [2]: more inhibitory activity

YIGSR [C2]
effect on tumor growth and metastasis (in words) (human fibrosarcoma cells): inhibitory effect on tumor growth and metastasis
